{"source": "ChEMBL document CHEMBL1145777", "about": "(J Med Chem, 2003)", "key": {"Mu-type opioid receptor [1]": {"target": "T1, Mu-type opioid receptor (Homo sapiens, UniProt P35372)", "T1 sequence (P35372 whole entry)": "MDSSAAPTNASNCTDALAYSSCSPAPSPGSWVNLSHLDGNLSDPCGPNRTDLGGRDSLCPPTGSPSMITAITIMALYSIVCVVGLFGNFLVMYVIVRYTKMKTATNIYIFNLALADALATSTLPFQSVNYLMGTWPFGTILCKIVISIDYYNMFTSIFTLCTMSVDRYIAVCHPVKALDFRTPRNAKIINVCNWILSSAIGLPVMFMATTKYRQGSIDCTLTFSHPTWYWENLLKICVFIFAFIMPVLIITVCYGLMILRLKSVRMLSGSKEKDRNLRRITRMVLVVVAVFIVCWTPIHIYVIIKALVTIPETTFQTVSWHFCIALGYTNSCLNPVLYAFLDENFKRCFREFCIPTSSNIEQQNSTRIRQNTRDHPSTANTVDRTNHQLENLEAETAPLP", "assay": "Incorporation of [35S]GTP-gamma-S, into CHO membranes expressing human Opioid receptor mu 1", "type": "functional"}, "[2]": {"target": "T2, Kappa-type opioid receptor (Homo sapiens, UniProt P41145)", "T2 sequence (P41145 whole entry)": "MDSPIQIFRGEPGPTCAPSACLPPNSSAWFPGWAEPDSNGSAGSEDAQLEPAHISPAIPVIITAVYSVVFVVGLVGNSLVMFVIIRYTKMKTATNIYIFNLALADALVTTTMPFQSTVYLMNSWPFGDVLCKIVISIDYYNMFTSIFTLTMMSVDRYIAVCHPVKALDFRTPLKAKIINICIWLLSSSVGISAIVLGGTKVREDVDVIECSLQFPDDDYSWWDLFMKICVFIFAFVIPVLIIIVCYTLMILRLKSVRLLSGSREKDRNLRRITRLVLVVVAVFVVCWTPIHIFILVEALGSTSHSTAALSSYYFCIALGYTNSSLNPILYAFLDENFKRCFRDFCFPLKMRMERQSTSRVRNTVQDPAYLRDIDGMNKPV", "assay": "(§1) Incorporation of [35S]GTP-gamma-S, into CHO membranes expressing human Opioid receptor kappa 1", "type": "functional"}, "[3]": {"assay": "Binding affinity towards Opioid receptor delta 1 from guinea pig brain using [3H]naltrindole as radioligand"}, "Mu-type opioid receptor [4]": {"target": "T1, Mu-type opioid receptor", "assay": "Incorporation of [35S]- GTPgammaS into CHO membranes expressing human Opioid receptor mu 1"}, "Mu-type opioid receptor [5]": {"target": "Mu-type opioid receptor (Cavia porcellus, UniProt P97266)", "sequence (P97266 whole entry)": "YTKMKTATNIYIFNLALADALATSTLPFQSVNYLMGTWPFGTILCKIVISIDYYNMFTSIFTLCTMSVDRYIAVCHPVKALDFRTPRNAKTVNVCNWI", "assay": "Binding affinity towards Opioid receptor mu 1 from guinea pig brain using [3H]DAMGO as radioligand"}, "[6]": {"target": "T2, Kappa-type opioid receptor", "assay": "as §1", "type": "functional", "remark": "listed apart in the source"}, "[7]": {"target": "Kappa-type opioid receptor (Cavia porcellus, UniProt P41144)", "sequence (P41144 whole entry)": "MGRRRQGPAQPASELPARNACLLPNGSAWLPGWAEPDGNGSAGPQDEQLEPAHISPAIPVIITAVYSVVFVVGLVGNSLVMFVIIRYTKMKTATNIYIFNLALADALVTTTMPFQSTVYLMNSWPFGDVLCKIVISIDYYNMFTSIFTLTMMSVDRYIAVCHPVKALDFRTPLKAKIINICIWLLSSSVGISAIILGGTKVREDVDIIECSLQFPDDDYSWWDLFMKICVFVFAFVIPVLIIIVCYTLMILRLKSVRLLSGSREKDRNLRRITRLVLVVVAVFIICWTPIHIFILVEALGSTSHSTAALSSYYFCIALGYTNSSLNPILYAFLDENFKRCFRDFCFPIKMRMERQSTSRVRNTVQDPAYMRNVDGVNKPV", "assay": "Binding affinity towards Opioid receptor kappa 1 from guinea pig brain using [3H]U-69593 as radioligand", "outline": "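Uses 1 nM [3H]U69,593 with guinea pig brain membrane protein (500 µg), 12 concentrations, 50 mM Tris-HCl pH 7.5, 60 min at 25 °C. Nonspecific binding with 10 µM naloxone. Filters pre-soaked in 0.1% polyethylenimine; bound label counted.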"}, "[8]": {"target": "Kappa-type opioid receptor (Cavia porcellus) (UniProt P41144)", "sequence (P41144 whole entry)": "as above", "assay": "Ratio of binding affinity of Opioid receptor kappa 1 to Opioid receptor mu 1 to Opioid receptor delta 1; kappa:mu:delta = 1:1:1"}, "[9]": {"target": "Kappa-type opioid receptor (Cavia porcellus) (UniProt P41144)", "assay": "Ratio of binding affinity of Opioid receptor kappa 1 to Opioid receptor mu 1 to Opioid receptor delta 1; kappa:mu:delta = 47:26:1"}, "[10]": {"target": "Kappa-type opioid receptor (Cavia porcellus) (UniProt P41144)", "assay": "Ratio of binding affinity of Opioid receptor kappa 1 to Opioid receptor mu 1 to Opioid receptor delta 1; kappa:mu:delta = 9:1:1"}, "[11]": {"target": "Kappa-type opioid receptor (Cavia porcellus) (UniProt P41144)", "assay": "Ratio of binding affinity of Opioid receptor kappa 1 to Opioid receptor mu 1 to Opioid receptor delta 1; kappa:mu:delta = 9:5:1"}, "[12]": {"target": "Kappa-type opioid receptor (Cavia porcellus) (UniProt P41144)", "assay": "Ratio of binding affinity of Opioid receptor kappa 1 to Opioid receptor mu 1 to Opioid receptor delta 1; kappa:mu:delta = 11:7:1"}, "[13]": {"target": "Kappa-type opioid receptor (Cavia porcellus) (UniProt P41144)", "assay": "Ratio of binding affinity of Opioid receptor kappa 1 to Opioid receptor mu 1 to Opioid receptor delta 1; kappa:mu:delta = 12:4:1"}, "[14]": {"target": "Kappa-type opioid receptor (Cavia porcellus) (UniProt P41144)", "assay": "Ratio of binding affinity of Opioid receptor kappa 1 to Opioid receptor mu 1 to Opioid receptor delta 1; kappa:mu:delta = 7:3:1"}}, "data": [{"compound": "C[C@H]1[C@H]2Cc3ccc(O)cc3[C@]1(C)CCN2CC1CC1", "note": "(stereo in doubt; (-)2)", "values": [{"measurement": "Emax", "setting": "Mu-type opioid receptor [1]", "result": 50, "unit": "%"}, {"measurement": "Emax", "setting": "[2]", "result": 100, "unit": "%"}]}, {"compound": "C[C@H]1C2Cc3ccc(N(C)C)cc3[C@@]1(C)CCN2CC1CC1", "note": "(stereo in doubt; 30)", "values": [{"measurement": "Ki", "setting": "[3]", "result": 1500, "unit": "nM"}]}, {"compound": "CC[C@@]12CCN(CC3CC3)C(C(=O)c3ccc(N)cc31)[C@@H]2C", "note": "(stereo in doubt; 44)", "values": [{"measurement": "EC50", "setting": "Mu-type opioid receptor [4]", "result": 62, "unit": "nM"}, {"measurement": "Ki", "setting": "Mu-type opioid receptor [5]", "result": 7.3, "unit": "nM"}, {"measurement": "EC50", "setting": "[6]", "result": 4.4, "unit": "nM"}, {"measurement": "Ki", "setting": "[7]", "result": 0.34, "unit": "nM"}]}, {"compound": "C[C@H]1C2Cc3ccc(N)cc3[C@@]1(C)CCN2CC1CC1", "values": [{"measurement": "Ki", "setting": "[3]", "result": 110, "unit": "nM"}]}, {"compound": "COc1cccc(Nc2ccc3c(c2)[C@@]2(C)CCN(CC4CC4)C(C3)[C@@H]2C)c1", "values": [{"measurement": "Ki", "setting": "Mu-type opioid receptor [5]", "result": 1.8, "unit": "nM"}, {"measurement": "Ki", "setting": "[7]", "result": 1, "unit": "nM"}]}, {"compound": "COc1ccc(CNc2ccc3c(c2)[C@@]2(C)CCN(CC4CC4)C(C3)[C@@H]2C)cc1", "values": [{"measurement": "Ki", "setting": "Mu-type opioid receptor [5]", "result": 7.8, "unit": "nM"}, {"measurement": "Ki", "setting": "[7]", "result": 71, "unit": "nM"}]}, {"compound": "C[C@H]1C2Cc3ccc(Nc4ccncc4)cc3[C@@]1(C)CCN2CC1CC1", "values": [{"measurement": "Ki", "setting": "Mu-type opioid receptor [5]", "result": 18, "unit": "nM"}, {"measurement": "Ki", "setting": "[7]", "result": 2.9, "unit": "nM"}]}, {"compound": "C[C@H]1[C@H]2Cc3ccc(N)cc3[C@@]1(C)CCN2CC1CC1", "values": [{"measurement": "Emax", "setting": "[2]", "result": 80, "unit": "%"}, {"measurement": "EC50", "setting": "[6]", "result": 20, "unit": "nM"}, {"measurement": "Ki", "setting": "[3]", "result": 12, "unit": "nM"}]}, {"compound": "C[C@H]1[C@H]2Cc3ccc(Nc4ccccc4)cc3[C@@]1(C)CCN2CC1CC1", "values": [{"measurement": "Emax", "setting": "Mu-type opioid receptor [1]", "result": 50, "unit": "%"}, {"measurement": "Emax", "setting": "[2]", "result": 120, "unit": "%"}]}, {"compound": "C[C@H]1C2Cc3ccc(N4CCCC4)cc3[C@@]1(C)CCN2CC1CC1", "values": [{"measurement": "Ki", "setting": "[3]", "result": 1800, "unit": "nM"}]}, {"compound": "C[C@H]1C2Cc3ccc(N=C(c4ccccc4)c4ccccc4)cc3[C@@]1(C)CCN2CC1CC1", "values": [{"measurement": "Ki", "setting": "Mu-type opioid receptor [5]", "result": 360, "unit": "nM"}, {"measurement": "Ratio", "setting": "[8]", "result": 1}, {"measurement": "Ki", "setting": "[7]", "result": 170, "unit": "nM"}]}, {"compound": "C[C@H]1[C@H]2Cc3ccc(N)cc3[C@@]1(C)CCN2C[C@@H]1CCCO1", "values": [{"measurement": "Emax", "setting": "[2]", "result": 330, "unit": "%"}, {"measurement": "Ki", "setting": "Mu-type opioid receptor [5]", "result": 14, "unit": "nM"}, {"measurement": "EC50", "setting": "[6]", "result": 70, "unit": "nM"}, {"measurement": "Ratio", "setting": "[9]", "result": 47}, {"measurement": "Ki", "setting": "[7]", "result": 7.8, "unit": "nM"}]}, {"compound": "CC[C@@]12CCN(CC3CC3)C(C(=O)c3ccc(O)cc31)[C@@H]2C", "note": "(single isomer, unassigned; (-)) [ETHYLKETOCYCLAZOCINE]", "values": [{"measurement": "EC50", "setting": "Mu-type opioid receptor [4]", "result": 5.5, "unit": "nM"}, {"measurement": "Ki", "setting": "Mu-type opioid receptor [5]", "result": 0.73, "unit": "nM"}]}, {"compound": "C[C@H]1C2Cc3ccc(Nc4ccc(N(C)C)cc4)cc3[C@@]1(C)CCN2CC1CC1", "values": [{"measurement": "Ki", "setting": "Mu-type opioid receptor [5]", "result": 70, "unit": "nM"}, {"measurement": "Ratio", "setting": "[10]", "result": 9}, {"measurement": "Ki", "setting": "[7]", "result": 8.8, "unit": "nM"}]}, {"compound": "CC[C@@]12CCN(CC3CC3)C(C(=O)c3ccc(N)cc31)[C@@H]2C", "note": "(single isomer, unassigned; (+))", "values": [{"measurement": "Ratio", "setting": "[11]", "result": 9}]}, {"compound": "C[C@H]1[C@H]2Cc3ccc(Nc4ccccc4)cc3[C@@]1(C)CCN2CC1CC1", "note": "(stereo in doubt; 10)", "values": [{"measurement": "Ratio", "setting": "[12]", "result": 11}]}, {"compound": "C[C@H]1C2Cc3ccc(NCc4ccccc4)cc3[C@@]1(C)CCN2CC1CC1", "note": "(stereo in doubt; 25)", "values": [{"measurement": "Ki", "setting": "[3]", "result": 57, "unit": "nM"}]}, {"compound": "C[C@H]1[C@H]2Cc3ccc(Nc4ccccc4)cc3[C@@]1(C)CCN2C[C@@H]1CCCO1", "values": [{"measurement": "Ki", "setting": "Mu-type opioid receptor [5]", "result": 2.8, "unit": "nM"}, {"measurement": "Ki", "setting": "[7]", "result": 2, "unit": "nM"}]}, {"compound": "C[C@H]1C2Cc3ccc(NCc4ccc(Cl)cc4)cc3[C@@]1(C)CCN2CC1CC1", "values": [{"measurement": "Ki", "setting": "Mu-type opioid receptor [5]", "result": 8.8, "unit": "nM"}, {"measurement": "Ki", "setting": "[7]", "result": 7.2, "unit": "nM"}]}, {"compound": "CC[C@@]12CCN(CC3CC3)C(C(=O)c3ccc(O)cc31)[C@@H]2C", "note": "(single isomer, unassigned; (-))", "values": [{"measurement": "Emax", "setting": "Mu-type opioid receptor [1]", "result": 70, "unit": "%"}, {"measurement": "Emax", "setting": "[2]", "result": 170, "unit": "%"}]}, {"compound": "CCNc1ccc2c(c1)[C@@]1(C)CCN(CC3CC3)C(C2)[C@@H]1C", "values": [{"measurement": "Ki", "setting": "[3]", "result": 19, "unit": "nM"}]}, {"compound": "C[C@H]1C2Cc3ccc(N4CCCCC4)cc3[C@@]1(C)CCN2CC1CC1", "values": [{"measurement": "Ki", "setting": "Mu-type opioid receptor [5]", "result": 95, "unit": "nM"}, {"measurement": "Ratio", "setting": "[13]", "result": 12}, {"measurement": "Ki", "setting": "[3]", "result": 3600, "unit": "nM"}]}, {"compound": "CC[C@@]12CCN(CC3CC3)C(C(=O)c3ccc(N)cc31)[C@@H]2C", "note": "(single isomer, unassigned; (-))", "values": [{"measurement": "Emax", "setting": "Mu-type opioid receptor [1]", "result": 10, "unit": "%"}, {"measurement": "Emax", "setting": "[2]", "result": 110, "unit": "%"}, {"measurement": "Ratio", "setting": "[14]", "result": 7}]}, {"compound": "C[C@H]1[C@H]2Cc3ccc(Nc4ccccc4)cc3[C@@]1(C)CCN2CC1CC1", "note": "(stereo in doubt; (+)12)", "values": [{"measurement": "Ki", "setting": "[3]", "result": 270, "unit": "nM"}]}, {"compound": "C[C@H]1[C@H]2Cc3ccc(O)cc3[C@]1(C)CCN2CC1CC1", "note": "(stereo in doubt)", "values": [{"measurement": "Emax", "setting": "[2]", "result": 90, "unit": "%"}]}, {"compound": "C[C@H]1C2Cc3ccc(N(C)C)cc3[C@@]1(C)CCN2CC1CC1", "note": "(single isomer, unassigned; (-))", "values": [{"measurement": "Ki", "setting": "Mu-type opioid receptor [5]", "result": 46, "unit": "nM"}, {"measurement": "Ki", "setting": "[7]", "result": 18, "unit": "nM"}]}, {"compound": "C[C@H]1C2Cc3ccc(Nc4cccnc4)cc3[C@@]1(C)CCN2CC1CC1", "values": [{"measurement": "Emax", "setting": "[2]", "result": 90, "unit": "%"}, {"measurement": "Ki", "setting": "Mu-type opioid receptor [5]", "result": 0.64, "unit": "nM"}, {"measurement": "EC50", "setting": "[6]", "result": 10, "unit": "nM"}, {"measurement": "Ki", "setting": "[7]", "result": 0.5, "unit": "nM"}]}]}
